{"data": "Measurements gathered from unrelated publications", "organism": "Plasmodium falciparum", "observed": "parasite growth", "note": "Each line is one published result; the experiments were not run side by side."}
{"Compound": "Cn1cc2c3c1C(=O)C(NCCc1ccc(O)cc1)=CC3=NCC2", "technique": "SYBR Green", "strain": "DD2", "setting": "blood stage", "quantity": "IC50", "value": "2380 nM"}
{"Compound": "O=C(/C=C/c1cn(Cc2cn(-c3ccnc4cc(Cl)ccc34)nn2)c2ccccc12)c1ccc(Br)cc1", "technique": "SYBR Green", "strain": "3D7", "concentration": "10 µM", "setting": "blood stage", "quantity": "inhibition", "value": "37.4%"}
{"Compound": "CCOCC(=O)N1CCC[C@H](C(=O)NCc2nc(-c3ccccc3)cs2)C1", "technique": "SYBR Green", "strain": "DD2", "time": "72 h", "setting": "blood stage", "quantity": "EC50", "value": "24 nM"}
{"Compound": "O=C(/C=C/c1cn(Cc2cn(-c3ccnc4cc(Cl)ccc34)nn2)c2ccccc12)c1ccccc1Cl", "technique": "SYBR Green", "strain": "3D7", "concentration": "5 µM", "setting": "blood stage", "quantity": "inhibition", "value": "42.4%"}
{"Compound": "CCOC(=O)C1=C(C)NC2=C(C(=O)CC(c3ccc(Cl)c(OC)c3)C2)C1c1ccccc1Cl (centres unmarked)", "technique": "SYBR Green", "strain": "3D7", "setting": "blood stage", "quantity": "EC50", "value": "~20 nM"}
{"Compound": "COc1ccccc1C(=O)/C=C/c1cn(Cc2cn(-c3ccnc4cc(Cl)ccc34)nn2)c2ccccc12", "technique": "SYBR Green", "strain": "3D7", "concentration": "5 µM", "setting": "blood stage", "quantity": "inhibition", "value": "56.8%"}
{"Compound": "NC1=CC2=NCCc3c[nH]c(c32)C1=O", "technique": "SYBR Green", "strain": "DD2", "setting": "blood stage", "quantity": "IC50", "value": "478 nM"}
{"Compound": "Cc1cc(Nc2ccc(S(F)(F)(F)(F)F)cc2)n2nc(C(C)(F)F)nc2n1", "strain": "3D7", "setting": "blood stage", "quantity": "EC50", "value": "8.4 nM"}
{"Compound": "CCOCC(=O)N1CCC[C@H](C(=O)NCc2nc(-c3ccc(C)nc3)cs2)C1", "technique": "SYBR Green", "strain": "DD2", "time": "72 h", "setting": "blood stage", "quantity": "EC50", "value": "5 nM"}
{"Compound": "O=C(/C=C/c1cn(Cc2cn(-c3ccnc4cc(Cl)ccc34)nn2)c2ccccc12)c1cccs1", "technique": "SYBR Green", "strain": "3D7", "concentration": "5 µM", "setting": "blood stage", "quantity": "inhibition", "value": "32.1%"}
{"Compound": "COCC(=O)N1CCC[C@@H](C(=O)NCc2nc(-c3ccccc3)cs2)C1", "technique": "SYBR Green", "strain": "DD2", "time": "72 h", "setting": "blood stage", "quantity": "EC50", "value": "7000 nM"}
{"Compound": "O=C1C(NCCc2c[nH]c3ccccc23)=CC2=NCCc3c[nH]c1c32", "technique": "SYBR Green", "strain": "W2", "setting": "blood stage", "quantity": "IC50", "value": "716 nM"}
{"Compound": "COCC(=O)N1CCC[C@H](C(=O)NCc2nc(-c3ccc(OC)cc3)cs2)C1", "technique": "SYBR Green", "strain": "DD2", "time": "72 h", "setting": "blood stage", "quantity": "EC50", "value": "20 nM"}
{"Compound": "COC(CNC1=CC2=NCCc3c[nH]c(c32)C1=O)c1c[nH]c2ccccc12 (centres unmarked)", "technique": "SYBR Green", "strain": "DD2", "setting": "blood stage", "quantity": "IC50", "value": "654 nM"}
{"Compound": "O=C(/C=C/c1cn(Cc2cn(-c3ccnc4cc(Cl)ccc34)nn2)c2ccccc12)c1ccccc1[N+](=O)[O-]", "technique": "SYBR Green", "strain": "3D7", "concentration": "10 µM", "setting": "blood stage", "quantity": "inhibition", "value": "26.1%"}
{"Compound": "O=C1c2[nH]cc3c2C(=NCC3)c2c(-c3ccc(O)cc3)c[nH]c21", "technique": "SYBR Green", "strain": "DD2", "setting": "blood stage", "quantity": "IC50", "value": "4770 nM"}
{"Compound": "CCOCC(=O)N1CCC[C@H](C(=O)NCc2nc(-c3ccc(C#N)cc3)cs2)C1", "technique": "SYBR Green", "strain": "DD2", "time": "72 h", "setting": "blood stage", "quantity": "EC50", "value": "5.8 nM"}
{"Compound": "O=C1C(NCCc2ccc(O)cc2)=CC2=NCCc3c[nH]c1c32", "technique": "SYBR Green", "strain": "W2", "setting": "blood stage", "quantity": "IC50", "value": "476 nM"}
{"Compound": "Cc1cc(Nc2ccc(S(F)(F)(F)(F)F)cc2)n2nc(C(C)(F)F)nc2n1", "technique": "SYBR Green", "time": "72 h", "quantity": "EC50", "value": "5.7 nM"}
{"Compound": "O=C(/C=C/c1cn(Cc2cn(-c3ccnc4cc(Cl)ccc34)nn2)c2ccccc12)c1ccccc1Br", "technique": "SYBR Green", "strain": "3D7", "concentration": "5 µM", "setting": "blood stage", "quantity": "inhibition", "value": "-1.58%"}
